Measurements published in ChEMBL document CHEMBL1153231, “Novel thioamide derivatives as neutral CB1 receptor antagonists” (Bioorg Med Chem Lett, 2010).
≈ marks a conversion by molar mass, not a printed value.

Key:
Cannabinoid receptor 1 = Cannabinoid receptor 1 (Homo sapiens, UniProt P21554); assay: Agonist activity at human CB1 receptor assessed as stimulation of [35S]GTPgammaS binding; format: functional
[1] = Aqueous solubility of the compound; format: physicochemical
[2] = Plasma concentration in mouse at 20 umol/kg, po after 0.5 hrs; format: ADME, organism-based
Method in brief: (§1)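 Cafeteria-diet-induced obese mice were given repeated peroral doses. Plasma and brain tissue were sampled 0.5 h, 2 h and 6 h after the last dose, and after a 7-day washout. Levels of both the parent thioamide and its carboxamide counterpart were measured in the same samples. Plasma levels are per litre and brain levels per gram of tissue.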

[3] = Drug level in mouse brain at 20 umol/kg, po after 0.5 hrs; format: ADME, organism-based; method in brief: as §1
[4] = Plasma concentration in mouse at 20 umol/kg, po after 2 hrs; format: ADME, organism-based; method in brief: as §1
[5] = Drug level in mouse brain at 20 umol/kg, po after 2 hrs; format: ADME, organism-based; method in brief: as §1
[6] = Plasma concentration in mouse at 20 umol/kg, po after 6 hrs; format: ADME, organism-based; method in brief: as §1
[7] = Drug level in mouse brain at 20 umol/kg, po after 6 hrs; format: ADME, organism-based; method in brief: as §1
[8] = Plasma concentration in mouse at 20 umol/kg, po after 7 days; format: ADME, organism-based; method in brief: as §1
[9] = Drug level in mouse brain at 20 umol/kg, po after 7 days; format: ADME, organism-based; method in brief: as §1
Mus musculus [10] = assay: Reduction in body weight of diet induced obese C57BL/6 mouse at 20-60 umol/kg after 1 week relative to control; format: functional; parameters: scale not given: the % may be the effect or the level left
Method in brief: (§2)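 The test agents were given perorally to cafeteria-diet-induced obese mice over 1–3 weeks. Body weight was tracked as a percentage of initial body weight and compared with vehicle-treated animals.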

Mus musculus [11] = assay: Reduction in body weight of diet induced obese C57BL/6 mouse at 20 umol/kg after 1 to 3 weeks relative to control; format: functional; parameters: scale not given: the % may be the effect or the level left; method in brief: as §2

Chain of Cannabinoid receptor 1 (P21554 whole entry): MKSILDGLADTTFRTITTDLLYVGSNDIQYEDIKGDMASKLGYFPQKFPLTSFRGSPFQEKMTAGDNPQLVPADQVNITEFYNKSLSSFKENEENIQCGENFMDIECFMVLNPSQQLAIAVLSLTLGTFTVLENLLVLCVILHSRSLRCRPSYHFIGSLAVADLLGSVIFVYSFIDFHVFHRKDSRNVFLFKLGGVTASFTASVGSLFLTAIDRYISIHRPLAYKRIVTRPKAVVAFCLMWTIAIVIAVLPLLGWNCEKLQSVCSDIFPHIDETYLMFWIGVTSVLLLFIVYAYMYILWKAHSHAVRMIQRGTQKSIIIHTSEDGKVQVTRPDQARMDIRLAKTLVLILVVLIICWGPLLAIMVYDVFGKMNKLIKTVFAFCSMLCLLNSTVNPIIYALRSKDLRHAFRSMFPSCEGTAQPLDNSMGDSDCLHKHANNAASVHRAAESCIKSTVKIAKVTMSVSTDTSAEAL

IC50 (Cannabinoid receptor 1) [nM] | solubility [1] [µM] | concentration at 0.5 h [2] [µM] | concentration at 0.5 h [3] [µmol/g] | concentration at 2 h [4] [µM] | concentration at 2 h [5] [µmol/g] | concentration at 6 h [6] [µM] | concentration at 6 h [7] [µmol/g] | concentration at 168 h [8] [µM] | concentration at 168 h [9] [µmol/g] | SMILES | Activity (Mus musculus [10]) [%] | Activity (Mus musculus [11]) [%]
4.5 | 6.6 (≈ 3.16 µg/mL) |  |  |  |  |  |  |  |  | FC1(F)CCC(NC(=S)c2cnc(-c3ccc(Cl)cc3)c(-c3ccc(Cl)cc3)n2)CC1 |  | 
2.9 | < 0.1 | 0.136 | 0.05 | 0.153 | 0.08 | 0.148 | 0.07 | 0.024 |  | COCc1nc(-c2ccc(Cl)cc2)c(-c2ccc(Cl)cc2)nc1C(=O)NC1CCC(F)(F)CC1 |  | 
2.4 | < 0.1 | 0.403 | 0.18 | 0.604 | 0.32 | 0.137 | 0.14 | 0.032 | 0.05 | COCc1nc(-c2ccc(Cl)cc2)c(-c2ccc(Cl)cc2)nc1C(=S)NC1CCC(F)(F)CC1 | 85 | 
5.3 | < 0.1 |  |  |  |  |  |  |  |  | O=C(NC1CCC(F)(F)CC1)c1cnc(-c2ccc(Cl)cc2)c(-c2ccc(Cl)cc2)n1 |  | 
 | < 1.1 | 1.36 | 1.11 | 1.95 | 1.69 | 0.9 | 0.68 |  |  | Cc1c(C(=O)NN2CCCCC2)nn(-c2ccc(Cl)cc2Cl)c1-c1ccc(Cl)cc1 [RIMONABANT] |  | 85
5.8 | 6.1 (≈ 2.7 µg/mL) |  |  |  |  |  |  |  |  | S=C(NC1CCCCC1)c1cnc(-c2ccc(Cl)cc2)c(-c2ccc(Cl)cc2)n1 |  | 

SMILES | IC50 (Cannabinoid receptor 1) [nM] | solubility [1] [µM] | concentration at 0.5 h [2] [µM] | concentration at 0.5 h [3] [µmol/g] | concentration at 2 h [4] [µM] | concentration at 2 h [5] [µmol/g] | concentration at 6 h [6] [µM] | concentration at 6 h [7] [µmol/g] | concentration at 168 h [8] [µM] | concentration at 168 h [9] [µmol/g] | Activity (Mus musculus [10]) [%] | Activity (Mus musculus [11]) [%]
O=C(NC1CCCCC1)c1cnc(-c2ccc(Cl)cc2)c(-c2ccc(Cl)cc2)n1 | 16.6 | < 0.1 |  |  |  |  |  |  |  |  |  | 
